Assay results reported in ChEMBL document CHEMBL1151709, “Antileishmanial constituents of the Panamanian endophytic fungus Edenia sp” (J Nat Prod, 2008).

Columns and labels:
[1] = Therapeutic index, ratio of IC50 for african green monkey Vero cells to IC50 for Leishmania donovani LD-1S/MHOM/SD/00-strain 1S amastigotes; assay type: cell-based; conditions: read-out: Ratio IC50
In short: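 Therapeutic window calculated as Vero-cell IC50 (MTT cytotoxicity) divided by IC50 against axenic L. donovani amastigotes (PicoGreen growth/survival assay).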

Plasmodium falciparum = assay: Antimalarial activity against Plasmodium falciparum; assay type: functional, organism-based
In short: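 Run per the authors' earlier protocol with chloroquine as positive control; duplicate wells at 10, 2, 0.4, 0.08 and 0.016 μg/mL.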

Trypanosoma cruzi = assay: Antitrypanosomal activity against Trypanosoma cruzi; assay type: functional, organism-based
In short: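 Buckner et al. protocol with nifurtimox as positive control; tested in duplicate at 10, 2, 0.4, 0.08 and 0.016 μg/mL.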

Leishmania donovani = assay: Antileishmanial activity against Leishmania donovani LD-1S/MHOM/SD/00-strain 1S amastigotes; assay type: functional, organism-based
In short: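 Axenic (cell-free) L. donovani amastigotes; parasite growth and survival read with PicoGreen. Single-concentration screen at 10 μg/mL in duplicate, expressed as % growth versus control; samples at ≤50% growth then tested at […], 0.08, 0.4, 2 and 10 μg/mL to derive IC50. Amphotericin B positive control.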

Vero = assay: Cytotoxicity against african green monkey Vero cells by MTT assay; assay type: cell-based; conditions: Chlorocebus sabaeus
[2] = Leishmania donovani, 1S, read-out: IC50

Work on Oc1cccc2c1[C@@H](O)CCC21Oc2cccc3cccc(c23)O1 yielded a selectivity ratio [1] of 18, an IC50 (Plasmodium falciparum) greater than 10 µM and an IC50 (Trypanosoma cruzi) of 26.5 µM. It also gave an IC50 (Leishmania donovani; [2]) of 8.4 µM and an IC50 (Vero) of 150 µM.

Work on O=C1C=CC(=O)C2=C1[C@@H](O)CCC21Oc2cccc3cccc(c23)O1 yielded a selectivity ratio [1] of 245, an IC50 (Plasmodium falciparum) greater than 10 µM and an IC50 (Trypanosoma cruzi) greater than 10 µM. It also gave an IC50 (Leishmania donovani; [2]) of 0.62 µM and an IC50 (Vero) of 152 µM.

Work on C[C@@H]1[C@H](O)[C@@H](C)/C=C/C=C/C=C/C=C/C=C/C=C/C=C/[C@H](O[C@@H]2O[C@H](C)[C@@H](O)[C@H](N)[C@@H]2O)C[C@@H]2O[C@](O)(C[C@@H](O)C[C@@H](O)[C@H](O)CC[C@@H](O)C[C@@H](O)CC(=O)O[C@H]1C)C[C@H](O)[C@H]2C(=O)O [AMPHOTERICIN B] yielded an IC50 (Leishmania donovani) of 0.07 µg/mL.

Molecule COc1cc2c(c(OC)c1)C(C)=[N+](c1ccc(OC)c3c(OC)cc(C)cc13)[C@@H](C)C2.O=C([O-])C(F)(F)F [ANCISANCISTROCLADINIUM A] has an IC50 (Leishmania donovani; [2]) of 0.722 µg/mL.

COc1cc2c(c(OC)c1)C(C)=[N+](c1ccc3cc(C)cc(OC)c3c1O)[C@@H](C)C2.O=C([O-])C(F)(F)F [ANCISTROCLADINIUM B] gave an IC50 (Leishmania donovani; [2]) of 1.1 µg/mL.

Work on CC1CS(=O)(=O)CCN1/N=C/c1ccc([N+](=O)[O-])o1 (centres undefined) [NIFURTIMOX] yielded an IC50 (Trypanosoma cruzi) of 3 µg/mL.

In the case of O=C1CCC2(Oc3cccc4cccc(c34)O2)c2cccc(O)c21 [PALMARUMYCIN CP2], the selectivity ratio [1] is reported as 41, the IC50 (Plasmodium falciparum) is reported as greater than 10 µM and the IC50 (Trypanosoma cruzi) is reported as 18.5 µM. It also gave an IC50 (Leishmania donovani; [2]) of 3.93 µM and an IC50 (Vero) of 162 µM.

O=C1CCC2(Oc3cccc4cccc(c34)O2)c2c(O)ccc(O)c21 [PALMARUMYCIN CP17] gave a selectivity ratio [1] of 130, an IC50 (Plasmodium falciparum) greater than 10 µM and an IC50 (Trypanosoma cruzi) greater than 10 µM. For the same molecule, the IC50 (Leishmania donovani; [2]) was 1.34 µM and the IC50 (Vero) was 174 µM.

Molecule O=C1C=C[C@]23Oc4ccc(O)c5c4[C@](CCC5=O)(Oc4cccc1c42)O3 [PREUSSOMERIN EG1] has a selectivity ratio [1] of 75, an IC50 (Plasmodium falciparum) of 16.5 µM and an IC50 (Trypanosoma cruzi) greater than 10 µM. For the same molecule, the IC50 (Leishmania donovani; [2]) was 0.12 µM and the IC50 (Vero) was 9 µM.
